Assay results from ChEMBL document CHEMBL4715824, “Chemical Proteomic Characterization of a Covalent KRASG12C Inhibitor” (ACS Med Chem Lett, 2018).
The source made the active and inactive calls. The rule behind the calls is not given here.

What was measured:
Heme oxygenase 2 = biological target: T1, Heme oxygenase 2 (Homo sapiens, UniProt P30519); experiment: (§1) Covalent binding affinity to HMOX2 at Cys282 residue in human NCI-H358 cells assessed as reduction of log2 H/L ratio for tryptic peptide […] incubated for 4 hrs followed by cell lysis and subsequently labelled with light thiol probe N-((S)-18-iodo-11-isopropyl-10,13,17-trioxo-3,6-dioxa-9,12,16-triazaoctadecyl)-6-((4R,5S)-5-methyl-2-oxoimidazolidin-4-yl)hexanamide and heavy thiol probe 4 for 1 hr under dark conditions followed by tryptic digestion for overnight and measured by discovery ABPP based nano LC-MS/MS analysis
T1 sequence (P30519 whole entry): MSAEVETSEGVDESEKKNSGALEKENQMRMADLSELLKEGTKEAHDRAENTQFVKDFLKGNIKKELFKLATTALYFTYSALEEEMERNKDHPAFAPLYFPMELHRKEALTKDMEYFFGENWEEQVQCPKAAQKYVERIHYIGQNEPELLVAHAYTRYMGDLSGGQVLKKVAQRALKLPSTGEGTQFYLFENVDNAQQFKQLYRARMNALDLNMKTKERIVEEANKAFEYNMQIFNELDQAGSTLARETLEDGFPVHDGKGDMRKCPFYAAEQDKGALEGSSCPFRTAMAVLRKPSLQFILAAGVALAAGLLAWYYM
How it was run: (§2)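 H358 cells were treated 4 h with DMSO, 0.08, 0.4, 2 or 10 μM, each paired with DMSO control cells, in biological duplicate. After lysis and denaturation, treated lysate took heavy thiol probe and control lysate took light probe. Lysates were combined equally, and probe-labelled tryptic peptides were streptavidin-enriched. Peptides were run twice by 180 min data-dependent nano LC-MS/MS. Hits needed log2 H/L below −0.776 (3σ) plus a dose-dependent decrease.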

Homo sapiens [1] = species on record: Homo sapiens; experiment: (§3) Covalent inhibition of GDP bound His-tagged KRAS G12C/C51L/C80L/C118S mutant (1 to 169 residues) (unknown origin) expressed in Escherichia coli assessed as enzyme-compound adduct formation at Cys12 residue by measuring ratio of Kinact/Ki measured up to 20 mins by mass spectrometry analysis; details: time min <=20
How it was run: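 KRAS G12C was held fixed at 2 μM and incubated with varying compound concentrations. Fraction of covalent Cys12 adduct over time was measured by intact-protein LC-MS, and kinact/KI was calculated from these kinetic data.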

[2] = biological target: T2, Peroxiredoxin-like 2A (Homo sapiens) (UniProt Q9BRX8); experiment: (§4) Covalent binding affinity to FAM213A in human NCI-H358 cells assessed as log2 H/L ratio at 10 uM pretreated for 3 hrs followed by N-(((6S,7R)-7-(4-chloro-3-fluorophenyl)-1,4-oxazepan-6-yl)methyl)-2-hydroxyacetamide treatment for 3 hrs by competitive TMT click chemistry pull-down experiment based LC-MS/MS analysis; type: cell-based; details: time 6.0 hrs
T2 sequence (whole entry): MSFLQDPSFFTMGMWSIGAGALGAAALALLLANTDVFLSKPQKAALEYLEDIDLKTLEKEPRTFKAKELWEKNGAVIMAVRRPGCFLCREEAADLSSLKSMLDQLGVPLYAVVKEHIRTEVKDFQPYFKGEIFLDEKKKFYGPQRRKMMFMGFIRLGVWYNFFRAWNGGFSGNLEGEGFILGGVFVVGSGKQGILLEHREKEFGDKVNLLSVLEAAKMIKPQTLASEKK
How it was run: (§5)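 H358 cells were pretreated with DMSO (n = 3) or 10 μM compound for 3 h, then 2 μM alkyne probe was added for another 3 h. Cells were lysed, clicked onto azide-agarose resin, digested, TMT-labelled and pooled. The pool was fractionated by high-pH HPLC and each fraction run twice by 60 min low-pH nano LC-MS/MS. Readout was log2 compound/DMSO normalized reporter intensity, with a least-squares means test and FDR adjustment.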

[3] = biological target: T2, Peroxiredoxin-like 2A (Homo sapiens); experiment: Covalent binding affinity to FAM213A in human NCI-H358 cells incubated for 4 hrs followed by cell lysis and subsequently labelled with light thiol probe N-((S)-18-iodo-11-isopropyl-10,13,17-trioxo-3,6-dioxa-9,12,16-triazaoctadecyl)-6-((4R,5S)-5-methyl-2-oxoimidazolidin-4-yl)hexanamide and heavy thiol probe 4 for 1 hr under dark conditions followed by tryptic digestion for overnight and measured by discovery ABPP based nano LC-MS/MS analysis
[4] = tested on: GTPase KRas (Homo sapiens), P01116 [G12C]; experiment: Covalent binding affinity to KRAS G12C mutant at Cys12 residue in human NCI-H358 cells assessed as reduction of log2 H/L ratio for tryptic peptide LVVVGACGVGK at 2 uM incubated for 4 hrs followed by cell lysis and subsequently labelled with light thiol probe N-((S)-18-iodo-11-isopropyl-10,13,17-trio …; type: cell-based
Homo sapiens [5] = species on record: Homo sapiens; experiment: as §3, with “analysis relative to ARS-853” for “analysis”; details: time min <=20
[6] = biological target: T3, Quinone oxidoreductase (Homo sapiens) (UniProt Q08257); experiment: as §4, with “CRYZ at Cys45 residue” for “FAM213A”; type: cell-based; details: time 6.0 hrs; how it was run: as §5
T3 sequence (whole entry): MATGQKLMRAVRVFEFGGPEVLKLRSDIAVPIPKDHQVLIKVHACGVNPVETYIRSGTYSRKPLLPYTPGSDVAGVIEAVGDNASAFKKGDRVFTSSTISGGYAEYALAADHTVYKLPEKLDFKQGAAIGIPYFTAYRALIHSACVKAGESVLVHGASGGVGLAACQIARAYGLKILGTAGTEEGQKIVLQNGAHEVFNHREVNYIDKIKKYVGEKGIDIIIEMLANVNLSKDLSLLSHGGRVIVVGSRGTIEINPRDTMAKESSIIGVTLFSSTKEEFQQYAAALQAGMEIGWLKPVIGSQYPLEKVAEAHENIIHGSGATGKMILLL

MIA PaCa-2 = experiment: Antiproliferative activity against human MIA PaCa-2 cells harboring KRAS G12C mutant assessed as reduction in cell viability; type: functional, cell-based
Quinone oxidoreductase = biological target: T4, Quinone oxidoreductase (Homo sapiens, UniProt Q08257); experiment: as §1, with “CRYZ” for “HMOX2”, “Cys45” for “Cys282”; how it was run: as §2
T4 sequence (Q08257 whole entry): T3 sequence (whole entry)

NCI-H2030 = experiment: Antiproliferative activity against human NCI-H2030 cells harboring KRAS G12C mutant assessed as reduction in cell viability; type: functional, cell-based
[7] = tested on: GTPase KRas (Homo sapiens), P01116 [G12C]; experiment: as §4, with “KRAS G12C mutant at Cys12 residue” for “FAM213A”; type: cell-based; details: time 6.0 hrs; how it was run: as §5
NCI-H23 = experiment: Antiproliferative activity against human NCI-H23 cells harboring KRAS G12C mutant assessed as reduction in cell viability; type: functional, cell-based

IC50 (Heme oxygenase 2): 7640 nM
Ratio (Homo sapiens [1]): 501 M⁻¹ s⁻¹
Ratio [2]: -1.7
Activity [3]: inactive
Activity [4]: Active
fold change (FC) (Homo sapiens [5]): 6
Ratio [6]: 0.15
IC50 (MIA PaCa-2): 120 nM
IC50 (Quinone oxidoreductase): 8440 nM
IC50 (NCI-H2030): 160 nM
Ratio [7]: -1.8
IC50 (NCI-H23): 700 nM
Compound: C=CC(=O)N1CCN(c2ncnc3c(F)c(-c4c(O)cccc4F)c(Cl)cc23)CC1
